Source: PubChem (Broad Institute)
Hits are enriched below; roughly 1.3% of the tested compounds scored in any of these assays.
RAD52 inh = RAD52 DNA annealing inhibitors, primary screen, biochemical, FRET, single point, set 2 | 360,000 compounds, 0.46% hits | inhibition, % at 18.7 µM | recombinant RAD52 DNA annealing, FRET fluorescence;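 active = every replicate showing at least 50% inhibition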
RAD54 branch = inhibitors of human RAD54 branch migration, primary screen, biochemical, fluorescence, single point. 360,000 compounds, 0.14% hits. AID 602329, 2012. inhibition, % at 10.4 µM. RAD54 Holliday junction branch migration, FAM/BHQ fluorescence;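 active = mean normalized replicate activity at least 40 and at least half of replicates scoring 40 or more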;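 also: 0% = median of neutral control wells and 100% = median of positive control wells; inhibitors cause a drop in the FAM fluorescence signal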
AF4-AF9 inh = inhibitors of AF4 peptide binding to AF9, primary screen, biochemical, AlphaScreen, biotin-AF4 peptide, FLAG-AF9, single point; AID 651704, 2012; 350,000 compounds, 0.47% hits; inhibition, % at 10 µM; Protein AF-9 (Homo sapiens), P42568;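 active = every replicate reaching a set inhibition limit, whatever the replicate mean, cut at about 25% in these data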;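 also: 0% = plate neutral control median and 100% = total signal loss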
Target sequence (P42568 whole entry, looked up): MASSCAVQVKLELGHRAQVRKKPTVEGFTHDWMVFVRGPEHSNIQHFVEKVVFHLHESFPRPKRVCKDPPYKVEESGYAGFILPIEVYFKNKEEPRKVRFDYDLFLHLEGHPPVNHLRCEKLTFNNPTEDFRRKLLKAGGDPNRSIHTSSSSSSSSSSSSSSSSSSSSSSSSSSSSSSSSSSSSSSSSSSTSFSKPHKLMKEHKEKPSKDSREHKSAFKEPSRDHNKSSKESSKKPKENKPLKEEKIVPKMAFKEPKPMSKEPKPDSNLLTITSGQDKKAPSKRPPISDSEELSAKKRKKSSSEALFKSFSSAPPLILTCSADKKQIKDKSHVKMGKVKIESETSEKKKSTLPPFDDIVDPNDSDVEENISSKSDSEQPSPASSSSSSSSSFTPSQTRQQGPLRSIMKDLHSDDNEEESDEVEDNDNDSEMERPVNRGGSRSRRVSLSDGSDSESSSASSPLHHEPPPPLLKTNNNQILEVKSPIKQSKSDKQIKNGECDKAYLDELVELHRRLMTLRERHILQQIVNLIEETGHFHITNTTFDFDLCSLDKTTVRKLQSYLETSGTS
S100A4 MyoIIA = inhibitors of S100A4-myosin IIA peptide binding, primary screen, biochemical, fluorescence polarization, TAMRA-MyoIIA peptide | 360,000 compounds, 0.14% hits | Protein S100-A4 (Homo sapiens), P26447 | inhibition, % at 10.7 µM;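 active = mean inhibition of at least 70% across replicates, with every replicate also reaching that level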
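Material: S100A4 monomer protein | Medium: HEPES pH 7.2 with CaCl2, KCl, NaCl, DTT, Triton | Reagent: Labelled myosin peptide probe, 5 nM | Doses: One dose per compound | Times: 5 min incubation before reading | Benchmarks: Neutral control DMSO, positive control TFP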
GSIS activator = GLuc luminescence reporter in INS-1E cells, primary screen for activators of glucose-dependent secretion of insulin; INS-1E GLuc reporter insulin secretion, 2-3 h; activation, % at 16.6 µM; 370,000 compounds, 0.61% hits;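 active = lowest replicate activation of at least 40%, so every replicate reaches that level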;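 also: 0% = median of neutral control wells and 100% = median of IBMX positive control wells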
* hit, by the source's call; i = inactive; / = no result shown; ! = not confirmed by another sample.

SMILES	RAD52 inh	RAD54 branch	AF4-AF9 inh	S100A4 MyoIIA	GSIS activator
COc1ccc(S(=O)(=O)N(C)C[C@H]2Oc3ccc(NC(=O)Nc4cccc5ccccc45)cc3CC(=O)N([C@@H](C)CO)C[C@H]2C)cc1	-9	/	4	-9	-3
CC/C(O)=C1\C(=O)CC(c2ccccc2)CC1=NCCC(=O)O (centres undefined)	-6	/	0	0	12
COC(=O)CSc1ncnc2scc(-c3ccccc3)c12	-22	/	-6	0	60*
O=C(COc1ccc2c3c(c(=O)oc2c1)CCC3)NCCCN1CCOCC1	-9	2	-1	6	2
CC1CCCN(C(C(=O)Nc2ccc3c(c2)OCO3)c2ccccc2)C1 (centres undefined)	2	-2	5	-1	-26
CC(=O)N(C)C[C@H]1Oc2cc(Br)ccc2S(=O)(=O)N([C@@H](C)CO)C[C@@H]1C	8	7	-6	-3	15
O=c1ccc(-c2ccc(S(=O)(=O)Nc3cccc([N+](=O)[O-])c3)s2)n[nH]1	-16	-7	2	5	77*
O=C(C1CCCC1)N1CCCCN2[C@H](CO)[C@@H](c3ccc(C#CC4(O)CCCC4)cc3)[C@H]2C1	5	-7	0	126*	/
CC(=O)Nc1cc(-c2cccc(C(=O)NCCN(C)C)c2)cn2c(-c3ccc(F)c(Cl)c3)cnc12	41	17	9	-5	/
Cc1nn(-c2ccccc2)c(N2CCCC2)c1/C=N/NC(=S)Nc1ccc(F)cc1	-3	-2	2	-3	75*
CO[C@H]1CN(C)C(=O)c2cc(NC(=O)Nc3ccc(C(F)(F)F)cc3)ccc2OC[C@H](C)NC[C@H]1C	30	9	-6	136*	-5
COC(=O)[C@]12C[C@H](CC(=O)NCCCCc3ccccc3)C(=O)N(Cc3ccc4c(c3)OCO4)C1=C[C@H](COCc1ccccc1)O[C@@H]2C	-5	/	0	-1	/
O=C(c1ccc2c(c1)OCO2)N1CC(=O)N2[C@@H](CO)[C@H](c3ccc(C#Cc4ccccc4)cc3)[C@@H]2C1	-17	/	10	114*	0
COC(=O)c1sccc1NC(=O)COc1ccc(Cl)cc1Cl	/	/	/	/	61*
O=C(C1CC1)N1C[C@@H]2N[C@H](C1)C2c1ccc(/C=C/c2ccccc2)cc1 (some centres undefined)	51*!	/	10	-9	1
CCCCCCCCNS(=O)(=O)CCNCCc1ccccc1	34	-6	-4	0	109
CCSc1ncnc2sc3c(c12)CCC3	/	-8	/	/	43*
CC(C)CC#Cc1ccc2c(c1)O[C@H](CN(C)C(=O)C1CCCCC1)[C@@H](C)CN([C@@H](C)CO)S2(=O)=O	22	3	4	2	55*
OC(CNCCc1ccc(C(F)(F)F)cc1)COc1ccc2ccccc2c1 (centres undefined)	-11	/	-8	-10	64
C[C@@H]1CN([C@H](C)CO)S(=O)(=O)c2ccc(-c3ccc(F)cc3)cc2O[C@H]1CN(C)Cc1cccc(F)c1	/	/	/	/	58*
O=C(C[C@@H]1CC[C@@H]2[C@H](COC[C@H](O)CN2C(=O)Nc2cc(Cl)cc(Cl)c2)O1)N1CCOCC1	/	-1	/	/	-16
COCC(=O)Nc1ccc2c(c1)C(=O)N(C)C[C@H](OC)[C@@H](C)CN(Cc1ccccc1OC)[C@H](C)CO2	3	6	3	3	-1
FC(F)Oc1ccc(/C=N/NC(=S)Nc2cc(C(F)(F)F)ccc2Cl)cc1	/	5	/	/	111*
C[C@H](CO)N1C[C@H](C)[C@@H](CN(C)C(=O)[C@H](Cc2ccccc2)N(C)C)OCc2ccccc2-c2c(n(C)c3ccccc23)C1=O	11	2	37*	-12	5
C[C@@H]1CCCCO[C@@H](CN(C)CC2CCCCC2)[C@@H](C)CN([C@H](C)CO)C(=O)c2cc(NC(=O)CCCCCC(=O)Nc3ccccc3N)ccc2O1	-2	-4	-3	7	9
SMILES	RAD52 inh	RAD54 branch	AF4-AF9 inh	S100A4 MyoIIA	GSIS activator
C[C@@H]1CN([C@@H](C)CO)C(=O)Cc2cc(N(C)C)ccc2O[C@H]1CN(C)Cc1ccc(-c2ccccc2)cc1	7	-8	74*	-23	-29
Cc1ccc(C23CC4CC(CC(CN)(C4)C2)C3)cc1	4	/	2	1	-12
COc1ccc(NC(=O)/C(Cl)=C(/Cl)S(=O)Cc2ccc(Cl)cc2)cn1 (centres undefined)	-24	/	-5	-9	46*
CC(=O)N1[C@H](CO)[C@H](c2ccc(C3=CCCC3)cc2)C12CN(C(=O)NC(C)C)C2	-13	/	1	2	1
CCOc1ccc(-c2nc(C#N)c(N3CCOCC3)o2)cc1	0	4	5	5	-9
Cc1noc(C)c1S(=O)(=O)N(C)C[C@@H]1Oc2ccc(NS(=O)(=O)c3cccs3)cc2CC(=O)N([C@@H](C)CO)C[C@H]1C	-6	1	26*	4	-13
C/C=C/c1cnc2c(c1)C(=O)N([C@H](C)CO)C[C@@H](C)[C@@H](CN(C)Cc1ccccc1)O2	-1	9	-4	3	-5
N#C[C@@H]1[C@@H](c2ccccc2-c2cccc(F)c2)[C@H](CO)N1C(=O)C1CCCC1	114*	/	0	38	-20
O=[N+]([O-])c1ccc2cccnc2c1	3	-2	-3	0	0
O=C(c1cccnc1)N1CCCCN2[C@H](C1)[C@H](c1ccc(C#Cc3ccccn3)cc1)[C@@H]2CO	-81	-14	25*	-5	-12
Oc1ccc(/C=C/c2ccc3cccc(O)c3n2)cc1Br	-14	-2	26*	2	-40
NC(=O)c1cc(Cl)cn(-c2ccccc2)c1=O	-2	3	50*	-8	/
Cc1ccccc1-n1sc2cc(F)ccc2c1=O	-9	3	-12	0	45*
O=C(Nc1ccc2c(c1)oc1ccccc12)c1ccc2c(c1)OCO2	/	-4	/	/	/
C[C@H](NC(=O)C[C@H]1CC[C@H](NC(=O)C2CCC2)[C@@H](CO)O1)c1ccccc1	-6	4	0	5	12
Cc1ccc(F)cc1-c1nc(NC(C)C)nc2cc(-c3ccccc3)sc12	-6	5	2	-2	66*
CN(C)c1ccc(C=c2c3cc([N+](=O)[O-])ccc3n3c2cc(-c2ccccc2)[n+]3C)cc1	100*	/	55*	98*	-29
